Screening results (PubChem)
Rows were chosen to be rich in hits. Some 4% of all compounds tested hit in one or more screens of this group.
OX1R antag-1: antagonists of human orexin 1 receptor (OX1R). hit rate 1.8% among 330,000. O43613. OX1R-expressing cells, FRET antagonist read-out. inhibition, % at 6.6 µM; in the data active = inhibition mostly above about 38%, no sharp cut-off; inactive = mostly below about 40%;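 also: 0% = agonist challenge alone and 100% = reference antagonist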
CHO parental Ca: counter-screen: ATP calcium response change in parental CHO cells. hit rate 0.63% among 330,000. inhibition, % at 5.6 µM. parental CHO-K1, ATP-induced calcium, Fluo-8 fluorescence. AID 463079;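 active = inhibition above that plate's mean sample inhibition plus 3 SD, cut at about 26% in these data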;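 also: 0% = ATP-challenged DMSO wells and 100% = DMSO wells without ATP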
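Material: Parental CHO cells | Reagent: ATP | Compound dosing: Single nominal dose of 5.6 µM per compound | Detection: Intracellular calcium via Fluo-8 no-wash fluorescent dye | Read-out: % inhibition of ATP-induced calcium mobilization | Benchmarks: Low control ATP plus DMSO, high control DMSO only | Replicates: Singlicate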
TAAR1 ag: human TAAR1 agonism; AID 624467; activation, % at 3 µM; Q96RJ0; hit rate 0.99% among 360,000; CHO RD-HGA16 TAAR1, Fluo-8 calcium fluorescence; vehicle wells 0%, saturating PEA agonist 100%;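 active = activation above the mean activation of all test compounds in the run plus 3 SD, cut at about 38% in these data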
Target sequence (Q96RJ0 whole entry, looked up): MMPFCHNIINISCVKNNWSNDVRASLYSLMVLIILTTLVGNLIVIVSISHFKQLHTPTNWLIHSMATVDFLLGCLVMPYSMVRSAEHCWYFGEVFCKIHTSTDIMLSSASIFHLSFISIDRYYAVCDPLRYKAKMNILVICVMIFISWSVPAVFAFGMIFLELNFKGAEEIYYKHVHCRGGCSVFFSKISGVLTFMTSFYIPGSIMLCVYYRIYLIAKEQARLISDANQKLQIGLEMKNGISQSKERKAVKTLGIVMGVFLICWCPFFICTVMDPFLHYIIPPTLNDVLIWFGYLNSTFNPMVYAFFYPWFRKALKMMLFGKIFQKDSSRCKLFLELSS
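Assay system: CHO-derived RD-HGA16 cells with stable Gα16 and human TAAR1; timing: 17-24 h seeding, 75 min 37 °C dye, 30 min RT; read-out: % activation from peak over basal fluorescence ratio, DMSO-to-PEA scaled; measured by: kinetic Fluo-8 calcium fluorescence; benchmarks: low control DMSO, high control PEA (EC100); doses: 3 µM single concentration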
OX1R antag-2: blocks the human orexin 1 receptor | hit rate 0.43% among 330,000 | inhibition, % at 5 µM | CHO/OX1R cells, Fluo-8 calcium fluorescence, orexin A;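 active = inhibition above its plate's threshold, mean inhibition of all tested compounds on the plate plus 3 SD, cut at about 37% in these data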;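 also: 0% = orexin A challenge wells and 100% = SB-334867-A antagonist wells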
NTR1 agonist: NTR1 (human) agonism. hit rate 0.17% among 330,000. activation, % at 20 µM. P30989. NTR1-U2OS beta-arrestin-GFP spot imaging, agonist mode;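 active = activation at or above 40% of the spot to cytoplasm intensity ratio, with at least 20 cells analyzed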;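 also: 0% = DMSO without peptide and 100% = 100 nM NTR1 peptide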
TAAR1 antag: antagonists of human TAAR1; Q96RJ0; inhibition, % at 3 µM; CHO RD-HGA16 TAAR1, Fluo-8 calcium fluorescence, antagonist; hit rate 1.5% among 360,000; AID 624466;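 active = inhibition above a per-plate cutoff, the mean inhibition of test compounds on that plate plus 3 SD, cut at about 49% in these data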;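 also: 0% = DMSO plus EC80 beta-PEA response and 100% = DMSO alone without agonist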
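Material: RD-HGA16 CHO cells with stable hTAAR1 and Gα16; Dosing: single nominal final test compound concentration of 3 µM; Schedule: seeding 17-24 h prior, 75-min 37 °C, 30-min RT dye loading; Detection: kinetic Fluo-8 calcium fluorescence measurement; Measure: % inhibition from peak post-agonist over basal fluorescence ratio; Benchmarks: vehicle and agonist controls.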
Active calls of the source: *; ! = not active in a repeat.

O=C(Cn1c(=O)[nH]c2sc3c(c2c1=O)CCCC3)NCC1CCCO1 (stereo not given) was read as OX1R antag-1 12, CHO parental Ca -12, TAAR1 ag 1, OX1R antag-2 -4, NTR1 agonist -2 and TAAR1 antag -23.
Screening O=C(N/N=C/c1ccncc1)c1ccc(COc2cccc3cccnc23)cc1 returned OX1R antag-1 24, CHO parental Ca -13, TAAR1 ag 7, OX1R antag-2 -13, NTR1 agonist -1 and TAAR1 antag 40.
Screening CCn1c(C)c(C(C)=O)c(N2CCN(c3ccccc3)CC2)nc1=S returned OX1R antag-1 25, CHO parental Ca -14, TAAR1 ag 5, OX1R antag-2 -20, NTR1 agonist 0 and TAAR1 antag -8.
Screening O=C(Nc1ccc(S(=O)(=O)N2CCCCC2)cc1)c1ccc(CN2CCc3ccccc3C2)cc1 returned OX1R antag-1 16, CHO parental Ca 47*, TAAR1 ag 5, OX1R antag-2 -10, NTR1 agonist 9 and TAAR1 antag 4.
`CCC(CO)[n+]1c(C)cc(/C=C2\Sc3ccccc3N2Cc2ccccc2)cc1C` (stereo not given) gave OX1R antag-1 15, CHO parental Ca 41*, TAAR1 ag 5, OX1R antag-2 17 and TAAR1 antag 6.
For COc1ccccc1Cn1c(C)nc2ccccc21 the results were OX1R antag-1 5, CHO parental Ca -14, TAAR1 ag 2, OX1R antag-2 -25, NTR1 agonist 0 and TAAR1 antag 0.
`Cn1nc(C(C)(C)C)cc1C(=O)NCc1ccc(N2CCCC2=O)cc1` gave OX1R antag-1 30, CHO parental Ca 37*, TAAR1 ag 4, OX1R antag-2 19, NTR1 agonist 0 and TAAR1 antag 7.
For COc1cccc(NC(=O)c2cc3cccc(OC)c3o/c2=N\O)c1 the results were OX1R antag-1 93*, CHO parental Ca 16, OX1R antag-2 40* and NTR1 agonist 12.
COc1ccc(OC(=O)c2ccc(OC)c(S(=O)(=O)N3CCOCC3)c2)cc1 was read as TAAR1 ag 11, NTR1 agonist 2 and TAAR1 antag 22.
CCOC(=O)c1cccc(NC(=O)COc2nsnc2N2CCOCC2)c1 was read as OX1R antag-1 18, CHO parental Ca 10, TAAR1 ag 13, OX1R antag-2 -80, NTR1 agonist 0 and TAAR1 antag 50*.
For CCC(=O)N/N=C/c1ccc(-c2ccc([N+](=O)[O-])cc2)o1 the results were OX1R antag-1 42, CHO parental Ca 1, TAAR1 ag 0, OX1R antag-2 -7, NTR1 agonist 3 and TAAR1 antag -1.
For Cc1cccc(C(O)c2ncc(-c3ccccc3F)[nH]2)c1C (stereo not given) the results were TAAR1 ag 4 and TAAR1 antag -10.
Screening O=C(NC1=C(NC2CCS(=O)(=O)C2)C(=O)c2ccccc2C1=O)c1ccccc1 (stereo not given) returned OX1R antag-1 73*, CHO parental Ca -28, TAAR1 ag -1, OX1R antag-2 -11, NTR1 agonist -2 and TAAR1 antag -9.
COc1ccc(C2CC(C)(c3ccc(OC)cc3OC)Nc3ccccc3N2)c(OC)c1 (stereo not given) was read as OX1R antag-1 41, CHO parental Ca 71*, TAAR1 ag 0, OX1R antag-2 38*, NTR1 agonist 12 and TAAR1 antag -4.
For CCN(CC(=O)Nc1c(F)cccc1F)C(=O)CCCNC(=O)c1ccc(Cl)cc1 the results were OX1R antag-1 23, CHO parental Ca -13, TAAR1 ag 0, OX1R antag-2 -21, NTR1 agonist 1 and TAAR1 antag 2.
For CCOc1ccc(Nc2ccc3nonc3c2[N+](=O)[O-])cc1 the results were OX1R antag-1 45*, CHO parental Ca 0, TAAR1 ag -4, OX1R antag-2 -35, NTR1 agonist 1 and TAAR1 antag 6.
Cn1c(=O)c2cc(NC(=O)NCCc3cccs3)ccc2n1Cc1ccccc1 was read as TAAR1 ag 6 and TAAR1 antag 21.
`Cc1cccc(OCC(=O)Nc2nc3ccc([N+](=O)[O-])cc3s2)c1` gave OX1R antag-1 41*, CHO parental Ca -8, TAAR1 ag 5, OX1R antag-2 27, NTR1 agonist -1 and TAAR1 antag 13.
For Cc1[nH]c2ccccc2c1/C=N/NC(N)=S the results were OX1R antag-1 -1, CHO parental Ca -4, TAAR1 ag 4, OX1R antag-2 -1, NTR1 agonist 1 and TAAR1 antag -11.
`CCCSc1nnc2nc3c(nn12)c1ccccc1n3C` gave OX1R antag-1 66*, CHO parental Ca 1, TAAR1 ag -3, OX1R antag-2 2, NTR1 agonist 1 and TAAR1 antag -22.
Screening CN(CC(=O)N1CCCCC1)S(=O)(=O)c1cccc2nsnc12 returned OX1R antag-1 55*, CHO parental Ca -7, TAAR1 ag 1, OX1R antag-2 -9, NTR1 agonist 0 and TAAR1 antag -12.
Screening O=C(COC(=O)c1ccc(O)cc1)Nc1cc(S(=O)(=O)N2CCOCC2)ccc1Cl returned OX1R antag-1 4, CHO parental Ca 4, TAAR1 ag 27, OX1R antag-2 -9, NTR1 agonist 1 and TAAR1 antag 53*.
`Clc1ccc(C(Cn2ccnc2)OCc2c(Cl)cccc2Cl)c(Cl)c1` (stereo not given) gave OX1R antag-1 26, CHO parental Ca 60*, TAAR1 ag 11, OX1R antag-2 19, NTR1 agonist 12 and TAAR1 antag 51*.
`O=C(COC(=O)c1ccc(S(=O)(=O)C(F)F)cc1)NC(=O)NC1CCCCC1` gave OX1R antag-1 4, CHO parental Ca -17, TAAR1 ag 14, OX1R antag-2 -24, NTR1 agonist -1 and TAAR1 antag -19.
`C/C(N)=C(/C#N)C(=O)CSc1nnc(SCc2ccc(Cl)cc2)s1` gave OX1R antag-1 70, CHO parental Ca 25, TAAR1 ag 4, OX1R antag-2 9, NTR1 agonist 0 and TAAR1 antag 52*!.
`O=C(CNC(=O)c1ccccc1Cl)NCCc1cccs1` gave OX1R antag-1 8, CHO parental Ca -3, TAAR1 ag 40*, OX1R antag-2 -29, NTR1 agonist 1 and TAAR1 antag -5.
For Cc1ccccc1OCCCCn1cnc2ccccc21 the results were OX1R antag-1 13, CHO parental Ca 50*, TAAR1 ag 10, OX1R antag-2 0, NTR1 agonist 9 and TAAR1 antag 7.
CC1(C)CCCC2(C)C1CCC1(C)OC(=O)CCC12 (stereo not given) was read as TAAR1 ag 4 and TAAR1 antag -16.
Screening COc1cccc(-c2[nH]nc3c2C(c2ccoc2)C(C#N)=C(N)O3)c1 (stereo not given) returned OX1R antag-1 14, CHO parental Ca -6, TAAR1 ag 1, OX1R antag-2 -14, NTR1 agonist 4 and TAAR1 antag 1.
